{"data": "Published values pooled from the literature", "note": "Each line is one published result; the experiments were not run side by side."}
{"SMILES": "Oc1c(Br)cc(Cl)c2cccnc12", "system": "Sprague-Dawley rat, plasma", "setting": "intravenous, 2 mg/kg", "quantity": "C0", "value": "2400 ng/mL"}
{"SMILES": "CCc1cc(C(=O)NC)c2nccc(N3CCc4c(cc(Cn5ccnc5)cc4-c4cn(C)nc4C(F)(F)F)C3=O)c2c1", "system": "male Sprague-Dawley rat, plasma", "setting": "intravenous, 3 mg/kg", "quantity": "C0", "value": "2600 ng/mL"}
{"SMILES": "COc1cc2c3c(n(CCCN4CCOCC4)c(=O)c2cc1OC)-c1cc2c(cc1C3=O)OCO2", "system": "male Fischer 344 rat, plasma", "setting": "intravenous, 12 mg/m², single dose", "quantity": "half-life", "value": "126 min"}
{"SMILES": "CCOC(=O)[C@@]12C[C@@H]1[C@@H](n1ccc3c(NC)nc(C#Cc4ccc(Cl)s4)nc31)[C@H](O)[C@@H]2O", "system": "male Sprague-Dawley rat, plasma", "setting": "intravenous, 0.5 mg/kg, 4 h", "quantity": "concentration", "value": "1.88 ng/mL"}
{"SMILES": "Cc1noc(C)c1Cn1cc(N2C(=O)CN(Cc3cccc(O)c3)C2=O)cn1", "system": "male Sprague-Dawley rat, plasma", "setting": "oral, 10 mg/kg, 4 h", "quantity": "concentration", "value": "2.72 ng/mL"}
{"SMILES": "COC(=O)[C@H](N)CSSC[C@@H](N)C(=O)OC", "test": "chemical stability", "system": "dog, plasma", "quantity": "half-life", "value": "15.1 min"}
{"SMILES": "CCOC(=O)C1=C(C)N/C(=C/c2cc(C)n(-c3ccc(SC)cc3)c2C)C1=O", "test": "metabolic stability", "system": "mouse, liver microsomes", "setting": "1 µM", "quantity": "half-life", "value": "26 min"}
{"SMILES": "Cc1noc(C)c1Cn1cc(N2C(=O)N(Cc3cccc(O)c3)C(C)(C)C2=O)cn1", "system": "male Sprague-Dawley rat, plasma", "setting": "oral, 100 mg/kg, 2 h, single dose", "quantity": "concentration", "value": "3.8 ng/mL"}
{"SMILES": "CCOC(=O)C1=C(C)N/C(=C/c2cc(C)n(-c3ccc(OC)cc3)c2C)C1=O", "test": "metabolic stability", "system": "mouse, liver microsomes", "setting": "1 µM", "quantity": "half-life", "value": "32 min"}
{"SMILES": "COc1ccc2c(=O)n(C)c(-c3ccccc3)nc2c1", "system": "male Sprague-Dawley rat, brain", "setting": "oral, 30 mg/kg, 2 h, single dose", "quantity": "concentration", "value": "20 ng/g"}
{"SMILES": "CC1=C(C(=O)OC(C)(C)C)C(=O)/C(=C\\c2cc(C)n(-c3ccccc3C(F)(F)F)c2C)N1", "test": "metabolic stability", "system": "mouse, liver microsomes", "setting": "1 µM", "quantity": "half-life", "value": "20 min"}
{"SMILES": "COc1cccc(-c2n[nH]c(SCc3ccccn3)n2)c1OC", "system": "male Sprague-Dawley rat, plasma", "setting": "oral, 10 mg/kg, 30 min, single dose", "quantity": "concentration", "value": "21400 ng/mL"}
{"SMILES": "CCOC(=O)C1=C(C)N/C(=C/c2cc(C)n(-c3cccc(C(F)(F)F)c3)c2C)C1=O", "test": "metabolic stability", "system": "mouse, liver microsomes", "setting": "1 µM", "quantity": "half-life", "value": "18 min"}
{"SMILES": "CCc1cc(-c2noc(-c3cc(OC)nc(C4CCCC4)c3)n2)cc(C)c1OC[C@@H](O)CO", "system": "Wistar rat, plasma", "setting": "oral, 0.1 mg/kg, 3 h, single dose", "quantity": "concentration", "value": "6.2 ng/mL"}
